Assay results taken from article PMC8015125 (ACS Omega, 2021).

What was measured:
PC3 cell line = assay: MTT assay on PC3; assay type: cell-based, human; settings: 24 h treatment
Procedure, shortened: (§1)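 Cells were grown in RPMI or DMEM with 10% FBS, penicillin and streptomycin at 37 °C under 5% CO2. They were seeded at 1 × 10^4 cells/well and exposed 24 h later for 24 h to the test compound at different concentrations (complexes 0–100 μM). After two PBS washes, 0.5 mg mL–1 MTT was added for 3–4 h at 37 °C. Formazan was dissolved in extraction buffer and OD read at 570 nm. % survival was taken relative to untreated cells (100%) to give IC50. Ratios were BPH1/PC3 and WI-38/A549 IC50.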

[1] = system: WI-38 lung fibroblast cells; assay: MTT assay on WI-38; assay type: cell-based; settings: read-out: IC50 WI-38, 24 h treatment
Procedure, shortened: as §1

A549 cell line = assay: MTT assay on A549; assay type: cell-based; settings: read-out: IC50 A549, 24 h treatment
Procedure, shortened: as §1

BPH1 cell line = assay: MTT assay on BPH1; assay type: cell-based, human; settings: read-out: IC50 BPH1, 24 h treatment
Procedure, shortened: as §1

N.N.[Cl][Pt][Cl] [cisplatin, reference compound]
R1 = IC50 ratio of BPH1 cells to PC3 cells (PC3 cell line): 1.4 | IC50 (PC3 cell line; read-out: IC50 PC3, MTT): 5.4 ± 1.93 µM | IC50 [1]: 66.5 ± 2.12 µM | IC50 (A549 cell line): 60.1 ± 2.43 µM | IC50 (BPH1 cell line): 8 ± 1.03 µM
